The entries come from a sample that favours hits as a whole.
PDI inh – PDI (human) enzyme inhibition; P07237; hit rate 0.052% among 350,000; inhibition, % at 10 µM; PDI insulin aggregation turbidity, A650, 90 min;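 active = mean inhibition across replicates of 30% or more, whatever share of single replicates reach that level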
FGF22 binding – shifts melting point of recombinant human FGF22; Q9HCT0; activity (Tm shift, normalised), % at 9.99 µM; recombinant FGF22 thermal shift, SYPRO orange fluorescence; percent of sucrose octasulfate shift, DMSO zero; hit rate 1.5% among 340,000;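 active = mean Tm shift, scaled 0 neutral to 100 positive control, at about 1.3% or above, every replicate too, limit read from the data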
ERAP1 HTS inh – ERAP1 (human) enzyme inhibition | recombinant ERAP1, Leu-AMC fluorescence, 60 min | inhibition, % at 10.7 µM | hit rate 0.15% among 340,000;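 active = mean replicate inhibition of at least 30%, or all replicates individually reaching that 30% level; inactive = mean below 30% and not every replicate reaching it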;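 note: 0% = neutral control wells and 100% = L-leucinethiol positive control wells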
Target sequence (Q9NZ08 whole entry, looked up): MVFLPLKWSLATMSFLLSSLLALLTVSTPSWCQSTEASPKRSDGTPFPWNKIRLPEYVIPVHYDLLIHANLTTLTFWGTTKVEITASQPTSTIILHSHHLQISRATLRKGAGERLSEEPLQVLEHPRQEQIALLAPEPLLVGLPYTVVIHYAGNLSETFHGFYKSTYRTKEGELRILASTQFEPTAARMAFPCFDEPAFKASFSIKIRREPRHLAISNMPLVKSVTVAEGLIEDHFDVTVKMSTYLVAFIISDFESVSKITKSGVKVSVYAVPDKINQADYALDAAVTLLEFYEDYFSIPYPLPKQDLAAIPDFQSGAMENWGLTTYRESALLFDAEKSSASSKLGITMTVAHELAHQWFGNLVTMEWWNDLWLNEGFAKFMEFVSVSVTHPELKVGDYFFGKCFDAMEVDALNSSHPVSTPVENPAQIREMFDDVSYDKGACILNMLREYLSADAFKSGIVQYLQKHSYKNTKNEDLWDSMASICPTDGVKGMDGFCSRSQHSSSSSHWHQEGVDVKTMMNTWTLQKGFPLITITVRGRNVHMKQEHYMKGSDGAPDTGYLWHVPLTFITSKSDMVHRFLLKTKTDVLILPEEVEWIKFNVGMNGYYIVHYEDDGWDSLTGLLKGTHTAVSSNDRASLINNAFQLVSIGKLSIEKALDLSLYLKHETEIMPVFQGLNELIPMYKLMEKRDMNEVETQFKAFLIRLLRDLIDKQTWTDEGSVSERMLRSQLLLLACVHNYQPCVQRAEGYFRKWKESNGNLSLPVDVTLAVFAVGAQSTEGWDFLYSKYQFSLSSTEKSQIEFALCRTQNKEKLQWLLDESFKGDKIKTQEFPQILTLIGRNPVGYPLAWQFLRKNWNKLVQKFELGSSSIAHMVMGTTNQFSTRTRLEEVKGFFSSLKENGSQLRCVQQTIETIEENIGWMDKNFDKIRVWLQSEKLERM
ERp5 inh – inhibitors of human ERp5; ERp5 insulin aggregation, absorbance 650 nm, 90 min; hit rate 0.05% among 350,000; inhibition, % at 9.99 µM; Q15084;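 active = mean replicate inhibition above about 25%, with every replicate also reaching it, limit read from the data, passing the limit was not always enough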
S100A4 MyoIIA – blocks human S100A4 binding to myosin IIA peptide | P26447 | S100A4/TAMRA-MyoIIA peptide fluorescence polarization | inhibition, % at 10.7 µM | hit rate 0.14% among 360,000;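 active = mean inhibition of at least 70% across replicates, with every replicate also reaching that level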
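System – human S100A4 monomer protein, biochemical binding assay · Buffer or medium – Calcium-containing HEPES buffer, pH 7.2 · Timing – 5 min between mix addition and reading · Also added – TAMRA-labelled myosin IIA heavy-chain peptide probe, 5 nM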
Active calls of the source: *; / = no result given.

SMILES	PDI inh	FGF22 binding	ERAP1 HTS inh	ERp5 inh	S100A4 MyoIIA
CCOC(=O)C1CCCN(C(=O)c2cn(C)c3ccc(S(=O)(=O)N(C)C)cc3c2=O)C1 (configuration not stated)	/	40.9	-1.3	-0.6	3.6
O=C(CC1NC(=O)NC1=O)Nc1ccc(Cl)cc1 (configuration not stated)	-4.7	/	/	/	/
COCCCC1CCN(C(=O)C2CCC(=O)N(CCc3ccccc3)C2)CC1 (configuration not stated)	4.3	-0.2	1.3	-8.0	-2.7
COC(=O)CSc1nnc(-c2ccc3c(c2)OCO3)n1C	-5.0	/	/	/	/
Cc1cccc(OCCCC(=O)Nc2ccc(S(N)(=O)=O)cc2)c1C	6.9	/	/	/	/
Cc1[nH]c2ccccc2c1C1=CC(=O)C=CC1=O	11.3	0.3	77.9*	-2.1	2.7
Cc1noc(C)c1S(=O)(=O)Nc1ccc2c(c1)C(=O)N([C@H](C)CO)C[C@@H](C)[C@@H](CN(C)Cc1ccc(C(=O)O)cc1)OCCCC[C@H](C)O2	/	1.3*	-0.5	-3.7	5.6
CCOCC(=O)NC1CCc2cc(OC)c(OC)c(OC)c2-c2ccc(SC)c(=O)cc21 (configuration not stated)	-6.1	43.2*	8.9	-1.9	-4.3
O=C1C(N2CCOCC2)=Cc2cccc3cccc1c23	11.9	-0.4	1.8	-3.3	90.1*
O=C(NN(C(=O)C1CC1)c1nc2ccccc2s1)C1CC1	5.7	-0.1	6.6	3.2	-16.1
CCOC(=O)CN1CC23C=CC(O2)C(C(=O)NCc2ccc(F)cc2)C3C1=O (configuration not stated)	/	0.0	-5.3	1.2	12.5
CCCCN(C(=O)C1=CC=CN2CCS(=O)(=O)N=C12)c1ccccc1	36.6*	-0.3	-1.9	1.0	7.5
C[C@@H]1CN([C@@H](C)CO)C(=O)c2cccc(NC(=O)Nc3ccccc3)c2O[C@@H]1CN(C)Cc1ccc(C(=O)O)cc1	/	0.1	1.2	-4.9	-6.8
N#Cc1ccc(NC(=O)CSc2n[nH]c(=O)n2C2CC2)cc1	3.1	0.1	1.6	/	2.7
O=C(NCCNC(=O)Nc1ccc(Cl)cc1)Nc1ccc(Cl)cc1	-16.7	0.0	-3.1	7.4	1.9
Cc1cc(S(=O)(=O)N2CCCC(C(=O)Nc3ccc(C(=O)O)cc3)C2)ccc1Cl (configuration not stated)	1.2	43.3*	-23.6	-1.8	-4.7
CCC(=O)N(C)C[C@H]1Oc2ncc(C#Cc3ccncc3)cc2C(=O)N([C@H](C)CO)C[C@H]1C	/	0.4	76.1*	-0.8	8.2
COCC(=O)Nc1cc(Cl)ccc1C	3.4	0.2	5.4	-1.7	4.3
CC(C)c1ccc(NC(=O)COc2ccccn2)cc1	-8.3	43.2*	-0.3	1.3	-1.9
COc1cc(/C=C2\CCc3c2nc2ccccc2c3C(=O)O)cc(OC)c1OC	-1.9	-0.4	1.1	-0.4	-17.4
Cc1ccc(SCC(=O)OCC(=O)NCCC2=CCCCC2)cc1	-7.6	-0.4	-1.8	5.8	1.1
CC(=O)Nc1ccc(SC(Sc2ccc(NC(C)=O)cc2)c2ccccc2)cc1	-6.8	1.4*	7.8	-16.4	1.8
COCCCC1CCN(C(=O)C2CCC(=O)N(CCCc3ccccc3)C2)CC1 (configuration not stated)	-0.5	43.0*	-0.2	-5.4	0.1
CC(=O)NC1=NC(=O)/C(=C/c2cc(C)n(-c3cccc(C(=O)O)c3)c2C)S1	12.0	43.1*	9.7	0.7	6.2
Cc1cccc(/C=C/C(=O)c2ccc(NC3=NCCCS3)cc2)c1	-4.0	-0.3	34.7*	1.3	-3.3
SMILES	PDI inh	FGF22 binding	ERAP1 HTS inh	ERp5 inh	S100A4 MyoIIA
COc1ccc2c(c1)[C@H]1[C@H](CO2)[C@H](c2ccccc2)[C@]2(C)C(=O)Nc3ccc(Br)cc3C(=O)N12	6.2	0.4	-0.5	3.4	-1.9
On1nnc2cc(C(F)(F)F)ccc21	-8.4	-0.1	2.9	1.5	7.4
Cc1onc(-c2c(F)cccc2Cl)c1C(=O)NCCc1ccc(S(N)(=O)=O)cc1	5.6	0.0	-1.9	0.0	-3.4
CC(=O)N1c2ccc(S(=O)(=O)N3CCCC(C(=O)Nc4ccc(C)cc4)C3)cc2CC1C (configuration not stated)	-6.9	0.0	1.0	2.2	12.3
COc1ccc(CN(C)CC(=O)Nc2c(C)cccc2C)c(OC)c1	5.6	43.2*	5.4	4.7	0.9
CC(C)(C)c1ccc(S(=O)(=O)NC(=O)C2(C)CCN2C(=O)Cc2cccc3ccccc23)cc1 (configuration not stated)	7.6	6.1*	-4.3	1.3	2.3
CCC(=O)Nc1ccc(C(=O)COC(=O)CCN2C(=O)C3CC=CCC3C2=O)cc1 (configuration not stated)	1.7	-0.3	5.1	3.1	-1.9
C[C@@H]1CN([C@@H](C)CO)C(=O)c2cccc(N(C)C)c2O[C@@H]1CN(C)C(=O)Nc1cccc2ccccc12	/	-0.2	3.8	3.4	81.4*
CCn1c2ccccc2c2cc(/C=N/NC(=O)c3ccc(O)cc3)ccc21	-3.1	0.6	-3.7	-1.0	3.5
O=C(Nc1ccccc1)[C@@H]1[C@@H](CO)[C@@H]2Cn3c(cccc3=O)[C@@H]2N1C(=O)C1CCCC1	/	0.1	-5.7	-1.6	-0.5
Cc1ccc(C(NC(=O)NN2CCN(C)CC2)C(Cl)Cl)cc1F (configuration not stated)	10.6	0.0	-1.2	-1.0	-2.3
CC1CCN(S(=O)(=O)c2ccc(C(=O)NCc3cccnc3)cc2)CC1	1.3	-0.3	3.4	2.2	-2.3
COc1cccc(CNC(=O)C[C@H]2C=C[C@H](NC(C)=O)[C@@H](CO)O2)c1	/	0.0	-0.9	2.7	-24.6
Cc1cc(=O)oc2c(C)c(OCC(=O)c3ccccc3)ccc12	16.7	-0.1	0.3	-1.6	1.6
O=C(C[C@H]1C[C@H]2c3cc(NC(=O)CC4CC4)ccc3O[C@H]2[C@H](CO)O1)NCC(F)(F)F	/	-0.1	-3.4	-2.9	6.4
Cc1ccnc(NS(=O)(=O)c2ccc(NC(=O)/C=C/c3cccs3)cc2)n1	7.5	43.6*	-1.4	2.7	0.2
C[C@@H]1CCCCO[C@H](CN(C)Cc2ccc(Cl)c(Cl)c2)[C@@H](C)CN([C@H](C)CO)C(=O)c2cc(NS(=O)(=O)c3cccs3)ccc2O1	/	1.2*	-3.7	-5.2	3.0
COc1ccc(NC(=O)CN(C)C2CCS(=O)(=O)C2)cc1 (configuration not stated)	-1.0	-0.3	-1.0	0.9	-1.6
Nc1nnn(Cc2ccccc2)n1	6.8	/	/	/	/
CCN(CC)C(=O)CN1CCC(c2nc3cc(C)c(C)cc3[nH]2)CC1	-7.0	0.1	1.6	2.8	-18.0
O=C(Oc1cccc(F)c1)c1ccc2c(=O)n3c(nc2c1)CCC3	12.9	-0.2	4.2	-4.6	-3.0
CCOc1ccc(OCCCC(=O)N2CCN(S(=O)(=O)c3ccc(Cl)cc3)CC2)cc1	-9.2	-0.5	32.1*	0.6	-6.3
Cc1ccc(NC(=O)C2(N(CC(C)C)C(=O)Cn3nnnc3N)CCCCC2)cc1	-8.7	/	/	/	/
Clc1ccc(-c2cc(COc3ccccc3)on2)cc1	-7.8	43.3*	4.1	6.7	-3.0
CCCCCCn1c(N2CCCC2)nc2c1c(=O)n(C)c(=O)n2C	1.5	0.1	1.8	0.5	1.1
CCc1c(C)[nH]c(C(=O)OCc2ccccc2)c1C	9.7	42.9*	-3.3	-1.7	6.1
COCCCN=C1NN=C(c2cc(C)n(Cc3ccccc3Cl)c2C)CS1	-15.8	43.1*	-2.1	-5.3	-2.5
COc1ccc(N2CCN(C(=O)c3nc4nc(C)cc(C)n4n3)CC2)cc1	-3.4	0.4	-2.6	1.0	-5.7
COc1ccc(S(=O)(=O)NCC(c2ccc(F)cc2)N2CCOCC2)cc1Br (configuration not stated)	30.5*	0.0	-1.2	-1.1	-7.4
CNC(=O)C[C@@H]1CC[C@@H]2[C@H](COc3ccc(NC(=O)c4cc(F)cc(F)c4)cc3C(=O)N2C)O1	/	0.1	-3.3	-2.3	-14.8

Bioassay records from PubChem.
